CYP2C19 activ – cytochrome P450 2C19 (human) activation; P33261; recombinant CYP2C19, luciferin-H EGE luminescence; active compounds read high; 0 = fully inhibited enzyme, 1 = untreated enzyme; activation factor at 5 µM; 96,000 tested, under 10 active;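 active = activation factor of at least 2 at 5 µM in the primary screen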
Target sequence (P33261 whole entry, looked up): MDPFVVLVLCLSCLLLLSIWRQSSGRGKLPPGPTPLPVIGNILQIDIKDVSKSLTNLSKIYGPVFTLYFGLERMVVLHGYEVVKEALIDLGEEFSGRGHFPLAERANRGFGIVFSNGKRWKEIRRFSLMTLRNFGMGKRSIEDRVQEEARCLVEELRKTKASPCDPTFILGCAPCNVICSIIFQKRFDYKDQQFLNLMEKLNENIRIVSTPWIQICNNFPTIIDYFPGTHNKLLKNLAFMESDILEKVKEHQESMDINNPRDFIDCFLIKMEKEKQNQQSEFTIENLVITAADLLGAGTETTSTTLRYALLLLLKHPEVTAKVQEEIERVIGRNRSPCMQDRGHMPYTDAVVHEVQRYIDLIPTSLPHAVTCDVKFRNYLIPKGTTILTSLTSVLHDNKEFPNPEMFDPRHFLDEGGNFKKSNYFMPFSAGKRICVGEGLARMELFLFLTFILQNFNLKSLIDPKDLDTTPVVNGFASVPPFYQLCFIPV
CYP2C9 act – increases human cytochrome P450 2C9 activity; AID 1024; P11712; recombinant CYP2C9, luciferin-H conversion, luminescence; active compounds read high; factor 1 = untreated enzyme, 0 = blocked; 96,000 compounds, 1.4% hits; activation factor at 5 µM;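 active = activation factor of 2 or more for CYP2C9 at a 5 µM dose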
tolC growth inh – E. coli tolC mutant growth inhibition; growth inhibition, % at 10 µM (by protocol); E. coli BW25113 tolC mutant growth, OD615; 65,000 compounds, 2.2% hits;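 active = growth inhibition at or above a cutoff equal to the mean over every tested compound plus 3 SD, cut at about 60% in these data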;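 note: growth measured after 20 h incubation at 37 °C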
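System: E. coli ΔtolC::kan strain BW25113; Buffer or medium: LB broth supplemented with 50 µg/mL kanamycin; Compound: 10 µM final, single dose; Incubation: bacterial growth with compound for 20 h at 37 °C; Signal: A615 absorbance measurement; Evaluation: growth inhibition in percent.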
CYP2C19 inhib – blocks human cytochrome P450 2C19; inhibition, % at 5 µM; CYP2C19 Supersomes, luciferin-H EGE luminescence, 30 min; AID 778; 96,000 compounds, 21% hits;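 active = CYP2C19 inhibition above a set limit at 5 µM in the primary screen, cut at about 50% in these data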
Ecoli WT expand – growth inhibitors of E. coli BW25113 wild type | OD600 absorbance | growth inhibition, % at 100 µM | 98,000 compounds, 0.15% hits | AID 710;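 active = growth inhibition above about 50% at one test dose, limit read from the data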;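 note: growth measured after 20 h incubation at 37 °C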
CYP2C9 inhib – inhibitors of human CYP2C9. 96,000 compounds, 20% hits. P11712. inhibition, % at 5 µM. AID 777. CYP2C9 Supersomes, luciferin-H conversion, luminescence;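 active = blocking of liver enzyme CYP2C9 beyond about 50% at 5 µM, limit read from the data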
Large screens that a line does not name were inactive. A selection: hits, their analogues and other compounds. The true share with any hit is near 29%.

COc1cccc(Nc2cc(C)nc3ccccc23)c1	none (no result: CYP2C19 activ, CYP2C9 act, CYP2C19 inhib, CYP2C9 inhib)
COc1ccc(OC)c(NC(=O)CN(c2ccc(C)cc2)S(=O)(=O)c2c(C)noc2C)c1	none
O=C(O)c1cc2cccc(S(=O)(=O)N3CCOCC3)c2cc1O	none
CCN(C(=O)CN1CCN(c2ccccc2OC)CC1)c1c(N)n(Cc2ccccc2)c(=O)[nH]c1=O	none
O=c1/c(=C/c2ccc([N+](=O)[O-])cc2)sc2n1CCCN=2	none (no result: tolC growth inh)
CCOC(=O)c1ccc(NC(=O)N(CC)CC)cc1	none
CC(C)c1c(O)nc(SCC(=O)Nc2ccc3c(c2)CCC3)[nH]c1=O	none
O=C(Nc1cccnc1)c1ccccc1Oc1ccccc1	CYP2C19 inhib 64.1, CYP2C9 inhib 54.6
CCN(CC)c1ccc(C(=O)OCC(=O)NCC2CCCO2)cc1 (stereo unspecified)	none (no result: tolC growth inh)
CCN(CC)C(=O)c1sc(NC(=O)C(Sc2ccccc2)c2ccccc2)c(C(=O)OC(C)C)c1C (stereo unspecified)	CYP2C9 inhib 84 (no result: tolC growth inh)
CC(C)(C)C(=O)[C@@H]1[C@@H]2C(=O)N(C3CCCCC3)C(=O)[C@@H]2[C@H]2c3ccccc3C=CN12	CYP2C19 inhib 66, CYP2C9 inhib 82 (no result: tolC growth inh, Ecoli WT expand)
O=C(CSc1ccc(Cl)cc1Cl)N1CCC(c2nc3ccccc3s2)CC1	CYP2C19 inhib 55, CYP2C9 inhib 58 (no result: tolC growth inh)
O=C(NCc1ccco1)c1ccccc1F	none (no result: tolC growth inh)
O=C(c1ccco1)N1CCN(C(=O)c2nn3cccnc3c2Cl)CC1	none (no result: tolC growth inh)
c1ccc(-c2nnc(CSc3nc4ccccc4[nH]3)o2)cc1	CYP2C19 inhib 90, CYP2C9 inhib 67
Cc1ccc2[nH]c(=O)c(CN(CCN3CCOCC3)C(=O)Nc3ccc(F)cc3)cc2c1	none
CCSc1nnc(CNc2ccc(F)cc2)n1CC1CCCO1 (stereo unspecified)	none
CCOc1ccc(CCNC(=O)c2cc3sccc3n2CC)cc1OCC	CYP2C19 inhib 51 (no result: tolC growth inh)
Oc1[nH]c2ccccc2c1C=Nc1ccc2c(c1)OCCO2	none
N#CCCN/N=C(\Cc1nc2ccccc2[nH]1)c1ccccc1	none (no result: tolC growth inh)
CSc1cc(-c2ccccc2)n(Cc2ccccc2Cl)c(=O)c1C#N	CYP2C9 inhib 61 (no result: tolC growth inh)
COc1ccc(N2C(=O)CCC(C(=O)Nc3cccc(C)n3)C2c2ccc(OC)c(OC)c2)cc1 (stereo unspecified)	none
CCOc1ccc2nc(NCCNC(=O)CC)c(C#N)cc2c1	none
Cc1ccc(NC(=O)NNC(=O)C2CC(c3cccnc3)=NO2)cc1 (stereo unspecified)	none (no result: tolC growth inh)
C/C(=C\C(=O)c1ccccc1)NCc1ccc(F)cc1	none (no result: tolC growth inh)
COc1ccc(N(CC(=O)N/N=C/c2ccco2)S(=O)(=O)c2ccccc2)cc1	CYP2C19 inhib 60 (no result: tolC growth inh)
COC(=O)c1ccc(Cn2cnc3ccccc3c2=O)cc1	CYP2C19 inhib 67
Cc1nc(C)c(-c2csc(NCc3ccco3)n2)s1	CYP2C9 act 2.7, CYP2C19 inhib 69
CCCCNC(=O)NS(=O)(=O)c1ccc(C)cc1	none (no result: CYP2C19 activ, CYP2C9 act, CYP2C19 inhib, Ecoli WT expand, CYP2C9 inhib)
CC(C)OC(=O)c1nnc(Cc2ccc(F)cc2)o1	CYP2C19 inhib 89
CCCCNC(=O)c1onc(CSc2ccccc2CC)c1C(=O)O	CYP2C9 inhib 71.6 (no result: tolC growth inh)
COc1ccc(CC(=O)OCC(=O)NC(=O)NC(C)C)cc1	none (no result: tolC growth inh)
CCc1nc(C)cn1S(=O)(=O)c1cc(C)c(OC)cc1C	CYP2C19 inhib 62
Cc1ccc(-c2cc(NC(=O)CSc3n[nH]c(N)n3)n(-c3ccccc3)n2)cc1	none (no result: tolC growth inh)
COc1ccccc1C1C(C#N)=C(N)Oc2cc(C)n(Cc3ccccn3)c(=O)c21 (stereo unspecified)	none
O=C1NCC(c2ccccc2)C1C(=O)N/N=C\c1ccc(-c2cccc(Cl)c2Cl)o1 (stereo unspecified)	CYP2C9 inhib 59 (no result: tolC growth inh)
Cc1ccc(-c2cc3nn(-c4ccccc4)c(N)c3c(=O)o2)cc1	none (no result: tolC growth inh)
CCN(CC)S(=O)(=O)c1cc(C(=O)Nc2nncs2)c(Cl)cc1Cl	none
O=C(c1ccc(S(=O)(=O)N2CCCC2)cc1)N1CCN(Cc2ccc3c(c2)OCO3)CC1	CYP2C9 inhib 63.4
COc1ccc(-c2nnc(SCc3nc4ccccc4s3)n2C(C)C)cc1	CYP2C19 inhib 92.8 (no result: tolC growth inh)
COC(=O)/C=C/CSC1=N/C(=C/c2ccc(-n3cncn3)cc2)C(=O)N1	none (no result: tolC growth inh)
O=S(=O)(NCc1ccc(F)cc1)c1ccc2c(c1)OCCO2	CYP2C9 act 2, CYP2C19 inhib 60
Cc1ccc(-c2c3c(=O)n(C)c(=O)n(C)c3c3c(C)cc(C)nn23)cc1	none (no result: CYP2C19 activ, CYP2C9 act, CYP2C19 inhib, Ecoli WT expand, CYP2C9 inhib)
CCNC(=S)N/N=C/c1cccs1	none (no result: tolC growth inh)
CCCc1[nH]n(-c2nc3ccccc3s2)c(=O)c1C=NCC(C)C	CYP2C9 inhib 51 (no result: tolC growth inh)
COc1ccc(-n2nnnc2-c2cccc(OC)c2)cc1	CYP2C19 inhib 99, CYP2C9 inhib 85
Cc1ccc(C)c(C(=O)NC2CC(C)(C)NC(C)(C)C2)c1	CYP2C19 inhib 54
CCOC(=O)C1CCN(C(=O)c2cccc(Cl)c2)CC1	none
O=C(NCCN1C(=O)CSC1=O)c1ccccc1	none
Fc1ccccc1CSc1nnc(-c2cccs2)o1	CYP2C19 inhib 85, CYP2C9 inhib 80
c1cncc(Nc2nc(-c3cccnc3)cs2)c1	CYP2C19 inhib 71.6, CYP2C9 inhib 56.0
Cc1cccc(OCc2nnc(SCC(=O)N(C(C)C)C(C)C)n2Cc2ccco2)c1C	CYP2C19 inhib 54
COC(=O)c1cc(NC2c3ccccc3C(=O)N2c2cccnc2)cc(C(=O)OC)c1 (stereo unspecified)	none (no result: CYP2C19 activ, CYP2C9 act, CYP2C19 inhib, CYP2C9 inhib)
Brc1ccc(-c2nc(-c3ccncc3)no2)o1	CYP2C19 inhib 91
COc1ccc(NC(=O)CC2C(=O)N(c3cccc(C)c3)C(=O)N2C2CCCCC2)cc1 (stereo unspecified)	CYP2C19 inhib 56 (no result: tolC growth inh)
Cc1nc2c(C(=O)NCCc3ccccc3)c[nH]n2c(=O)c1Cl	CYP2C9 inhib 64
CCCCOc1c(Cl)cc(CNC(C)(C)CO)cc1OCC	none
O=C(c1cccc(F)c1)N1CCN(C(=O)C2CC2)CC1	none
CCS(=O)(=O)N1CCN(c2ccccc2F)CC1	CYP2C19 inhib 50, CYP2C9 inhib 90
CCOc1ccc(S(=O)(=O)n2nc(C)cc2C)c2ccccc12	none
CCOC(=O)c1c(C)nc2sc(C(=O)Nc3ccc(OC)cc3)c(N)c2c1-c1ccc(OC)cc1	CYP2C19 inhib 81.3, CYP2C9 inhib 85.1 (no result: tolC growth inh)
COc1cccc(C(=O)OCCN2C(=O)c3ccccc3C2=O)c1OC	CYP2C19 inhib 90
COc1ccccc1OCc1nnc(SCC(=O)c2cc(Cl)ccc2OC)o1	CYP2C9 act 2.6
O=C(Nc1cccc(Cl)c1)c1csc(-c2ccccc2)n1	CYP2C9 inhib 57.5 (no result: tolC growth inh)
CC(C)c1ccccc1OCCCCCNCCO	CYP2C19 inhib 59
